# Data reported in ChEMBL document CHEMBL3124905, “Isothiocoumarin-3-carboxylic acid derivatives: synthesis, anticancer and antitrypanosomal activity evaluation” (Eur J Med Chem, 2014).
# Columns and labels:
# [1] = Acute toxicity in ip dosed white mouse; format: organism-based; conditions: in vivo
# In short: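 White male mice, 23-25 g, dosed intraperitoneally with compound dissolved in 0.9% NaCl saline plus 1-2 drops Polysorbate 80 (Tween-80). Solutions prepared immediately before use. Doses ranged 100-1000 mg/kg, testing 4 or 5 doses with 6 animals per dose. LD50 derived by the Litchfield-Wilcoxon method.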
# [2] = tested on: Trypanosoma brucei brucei; experiment: Antitrypanosomal activity against bloodstream form of Trypanosoma brucei brucei strain 90-13 assessed as inhibition of parasite growth at 10 ug/ml after 72 hrs by resazurin reduction test; format: functional; conditions: strain 90-13, 72 h
# In short: (§1)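 Trypanosoma brucei brucei 90-13 bloodstream forms, grown in HMI9 with 10% FCS at 37 °C under 5% CO2. Log-phase parasites were seeded at 10^5 cells/mL with or without inhibitor, with stocks prepared in DMSO. After 72 h, resazurin was added and fluorescence was read at 530/590 nm after a further 4 h. Percent growth inhibition was calculated versus drug-free parasites, with DMSO as control.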
# [3] = tested on: Trypanosoma brucei brucei; experiment: Antitrypanosomal activity against bloodstream form of Trypanosoma brucei brucei strain 90-13 assessed as inhibition of parasite growth at 1 ug/ml after 72 hrs by resazurin reduction test; format: functional; conditions: strain 90-13, 72 h; in short: as §1
# SF-268 = experiment: Anticancer activity against human SF268 cells assessed as cell growth at 100 uM after 48 hrs by SRB assay; format: functional; conditions: SF-268, 48 h, read-out: Activity
# In short: (§2)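 NCI one-dose primary screen on a three-line panel (breast MCF7, lung NCI-H460, CNS SF-268). Cells were inoculated and preincubated 24–48 h, then exposed to a single concentration of 10−4 M for 48 h. The endpoint was sulforhodamine B protein staining, and results are expressed as percent growth relative to untreated control cells. Negative values denote cytotoxicity.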
# MCF7 = experiment: Anticancer activity against human MCF7 cells assessed as cell growth at 100 uM after 48 hrs by SRB assay; format: functional; conditions: MCF7, 48 h, read-out: Activity; in short: as §2
# NCI-H460 = experiment: Anticancer activity against human NCI-H460 cells assessed as cell growth at 100 uM after 48 hrs by SRB assay; format: functional; conditions: NCI-H460, 48 h, read-out: Activity; in short: as §2
# [4] = Growth inhibition of human SF539 cells after 48 hrs by SRB assay; format: functional; conditions: SF-539, 48 h
# In short: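 NCI five-dose assay against the ~60-cell-line panel (nine cancer types). Tenfold dilutions from 10−4 to 10−8 M were used with continuous 48-h exposure and SRB absorbance readout. Percent growth was computed from time-zero, control and treated absorbances. GI50 is the concentration giving 50% lower net protein increase than controls. Values not reached are reported as beyond the tested range.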
# SR = experiment: Growth inhibition of human SR cells after 48 hrs by SRB assay; format: functional
# In short: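 NCI ~60-cell-line five-dose screen. Cells were preincubated 24-48 h, then given compound at 10-fold dilutions from 10^-4 to 10^-8 M with 48 h continuous exposure. SRB protein stain was read by absorbance at time zero, in untreated control and with drug. GI50 was derived from [(Ti-Tz)/(C-Tz)]x100=50, TGI from Ti=Tz, and LC50 from [(Ti-Tz)/Tz]x100=-50.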
SMILES,LD50 [1] [mg/kg],inhibition at 10 µg/mL [2] [%],inhibition at 1 µg/mL [3] [%],growth at 100 µM (SF-268) [%],growth at 100 µM (MCF7) [%],growth at 100 µM (NCI-H460) [%],GI50 [4] [µM],TGI ([4]; read-out: pTGI (converted)) [µM],GI50 (SR) [µM],TGI (SR; read-out: pTGI (converted)) [µM]
O=C(Nc1cccc2ccccc12)c1cc2ccccc2c(=O)s1,410,> 50,60.8,–,–,–,–,–,–,–
Cc1cc(NC(=O)c2cc3ccccc3c(=O)s2)no1,–,–,–,86,85,31,30.2,> 100,0.339,> 100
